Results published in PMC10520345 (Current Research in Microbial Sciences, 2023).

Legend:
CV-A10 [1] = experiment: Plaque reduction assay, CV-A10 in RD cells; format: cell-based, Coxsackievirus A10; conditions: read-out: IC50 against CV-A10 in plaque reduction assay
Summary of the method: (§1)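 Confluent RD or Vero monolayers were infected with coxsackievirus for 1 h. The inoculum was replaced by DMEM overlay with 1.2% Avicel, 2% FBS and varying test compound concentrations. After 2–3 days, plaques were fixed with 4% formaldehyde, stained with 0.5% crystal violet and counted, and IC50 was calculated. Data are means ± SD.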

CV-A6 = experiment: Plaque reduction assay, CV-A6; format: cell-based, Coxsackievirus A6; conditions: read-out: IC50 against CV-A6 in plaque reduction assay
Summary of the method: as §1

CV-A16 = experiment: Plaque reduction assay, CV-A16; format: cell-based, Coxsackievirus A16; conditions: read-out: IC50 against CV-A16 in plaque reduction assay
Summary of the method: as §1

CV-A10 [2] = experiment: Plaque reduction assay, CV-A10 in Vero cells; format: cell-based, Coxsackievirus A10; conditions: read-out: IC50 against CV-A10 in plaque reduction assay
Summary of the method: as §1

CV-A7 = experiment: Plaque reduction assay, CV-A7; format: cell-based, Coxsackievirus A7; conditions: read-out: IC50 against CV-A7 in plaque reduction assay
Summary of the method: as §1

SMILES: CC(C)C[C@H](NC(=O)OCc1ccccc1)C(=O)N[C@@H](CC1CCNC1=O)C(O)S(=O)(=O)O (some centres unmarked) [GC376]
- IC50 (CV-A10 [1]): 0.24 ± 0.04 µM
- IC50 (CV-A6): 0.22 ± 0.02 µM
- IC50 (CV-A16): 0.18 ± 0.02 µM
- IC50 (CV-A10 [2]): 1.69 ± 0.62 µM
- IC50 (CV-A7): 0.21 ± 0.05 µM
